Assay outcomes: PubChem BioAssay, several laboratories
Compounds with a hit are over-represented: about 1.7% of the library has one in this group of screens.
ZTA DNA inh: ZTA (EBV) inhibition in EBNA-1 counter-screen. 0.15% of 320,000 active. inhibition, % at 11 µM. P03206. ZTA-DNA binding, fluorescence polarization. AID 2234; in the data active means inhibition above about 33%
MEX-5 binding: MEX-5 zinc finger RNA-binding disruptors – biochemical, C. elegans, fluorescence polarization, MLPCN library, primary screen; Zinc finger protein mex-5 (Caenorhabditis elegans), Q9XUB2; AID 1832, 2009; MEX-5/FITC-TCR2 RNA binding; hits give low values; activity score (negative = inhibition of binding), % at 10 µM; 0.38% of 300,000 active;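 active means inhibition past about -25% in most replicates, and total fluorescence under double the plate's negative control median, limit read from the data; inconclusive means replicates evenly split on the limit, or fluorescence at least double controls; inactive means too little inhibition in most replicates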
Target sequence (Q9XUB2 whole entry, looked up): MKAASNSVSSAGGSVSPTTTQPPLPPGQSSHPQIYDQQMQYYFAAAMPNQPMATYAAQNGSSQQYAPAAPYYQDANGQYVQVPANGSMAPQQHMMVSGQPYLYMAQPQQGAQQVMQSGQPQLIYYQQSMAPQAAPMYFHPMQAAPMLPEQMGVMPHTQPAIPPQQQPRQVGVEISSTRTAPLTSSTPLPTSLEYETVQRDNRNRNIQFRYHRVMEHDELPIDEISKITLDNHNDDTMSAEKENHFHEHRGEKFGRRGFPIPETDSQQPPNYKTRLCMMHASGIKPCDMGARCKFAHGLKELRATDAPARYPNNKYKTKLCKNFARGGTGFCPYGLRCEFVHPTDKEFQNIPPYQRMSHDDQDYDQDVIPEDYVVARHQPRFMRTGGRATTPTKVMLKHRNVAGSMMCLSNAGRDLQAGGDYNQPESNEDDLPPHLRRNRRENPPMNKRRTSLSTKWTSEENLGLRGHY
HCV NS3 hel inh: inhibitors of HCV NS3 helicase, primary screen, biochemical, Cy5 molecular beacon fluorescence. Hepatitis C virus NS3 helicase. NS3 helicase DNA unwinding. inhibition, % at 10.9 µM. 0.56% of 290,000 active;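 active means inhibition above the mean of all tested compounds plus 3 SD, set per campaign, cut at about 35% in these data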
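test system = hepatitis C virus NS3 helicase domain fragment enzyme | reagent = annealed dual-labelled DNA beacon duplex, ATP-started | times = 1 h at 25 °C | detection = Cy5 fluorescence, 0 and 60 min reads | read-out basis = percent inhibition from t60/t0 fluorescence ratio | control set = DMSO and thioflavine S | replication = one well per compound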
EBV gp42 inh: Epstein-Barr virus gp42 inhibitors, primary screen, biochemical, uHTS, fluorescence polarization. Glycoprotein 42 (Epstein-Barr virus (strain AG876)), Q1HVG2. Fluorescence polarization binding assay, mP read-out. inhibition, % (tested at 21.74 µM). 0.42% of 220,000 active. AID 1085, 2008; in the data active means inhibition above about 50%
EBNA-1 inh: EBNA-1 DNA-binding inhibitors, primary screen, biochemical, fluorescence polarization; inhibition, % at 14.8 µM; 0.34% of 300,000 active; AID 1950, 2009; in the data active means inhibition above about 28%
HCV core dimer: inhibitors of HCV core protein dimerization, primary screen, biochemical, TR-FRET, high-throughput; TR-FRET GST/Flag-core106 dimerization, 1536-well; inhibition, % at 5 µM; 0.33% of 300,000 active;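 active means inhibition above the mean of all tested compounds plus 3 SD, set per screening campaign, cut at about 45% in these data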
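System: GST-tagged and Flag-tagged HCV core protein residues 1-106 / Input: core106 proteins, GST 13.5 nM and Flag 17 nM / Buffer or medium: KF-containing HEPES buffer, pH 7.45, DTT, CHAPS, BSA / Probe or stimulus: Eu-anti-GST and XL665-anti-Flag labelled anti-tag antibodies / Schedule: 4 h, 22.5 °C incubation / Technique: TR-FRET 671 and 617 nm emission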
Large screens that a line does not name were inactive.

CC(C)CN(C(=O)c1cccc(Cl)c1)c1c(N)n(Cc2ccccc2)c(=O)[nH]c1=O	none (no result: MEX-5 binding, HCV NS3 hel inh, EBV gp42 inh, EBNA-1 inh, HCV core dimer)
S=c1[nH]c2ccccc2n2cccc12	HCV core dimer 55
COc1ccccc1N1CCN(Cc2cc(=O)n3ccsc3n2)CC1	none
CC1C(=O)NN=C1C(=O)N/N=C\c1ccc(O)cc1O (stereo unspecified)	MEX-5 binding -62.2
Cc1nn(CC(=O)NCc2ccc(OC(C)C)cc2)c(=O)c2cc(-c3ccccc3)nn12	none (no result: EBV gp42 inh)
Cc1nn(-c2ccccc2)c(C)c1/C=N/NC(=O)CSc1nc2ccccc2c(=O)n1-c1ccc(Br)cc1	HCV core dimer 59
COc1ccc(C(=O)c2sc3nc(C)cc(-c4cccs4)c3c2N)cc1	MEX-5 binding -44.4, EBV gp42 inh 101.9 (no result: ZTA DNA inh, EBNA-1 inh, HCV core dimer)
Cc1ccc2nnnc(-c3ccccc3)c2c1	ZTA DNA inh 35, EBNA-1 inh 38
Cc1n[nH]c(C)c1N1C(=O)c2cccc3c(N4CCCCCC4)ccc(c23)C1=O	MEX-5 binding -53, EBV gp42 inh 193
COc1cccc(NC(=O)CN(C)C(=O)c2c(C)nn(CC(C)C)c2Cl)c1	none (no result: MEX-5 binding, HCV NS3 hel inh, EBV gp42 inh, EBNA-1 inh, HCV core dimer)
O=C1S/C(=C\c2ccc(O)c([N+](=O)[O-])c2)C(=O)N1c1ccccc1Cl	none
O=C1CSC(=S)N1N1C(=O)c2cccc([N+](=O)[O-])c2C1=O	MEX-5 binding -27.8
Cc1cc(C)n(C(C)CC(=O)Nc2ccc(-c3ccno3)cc2)n1 (stereo unspecified)	none (no result: EBV gp42 inh)
CCOC(=O)c1sc(NC(=O)CSc2n[nH]c(-c3ccccc3)n2)c(C#N)c1C	none
COc1ccc(S(=O)(=O)N2CCOCC2)cc1NC(=O)c1cc2c(s1)CCCC2	none
COc1ccc(NC(=O)CSc2nnnn2C)cc1S(=O)(=O)N1CCCCC1	none (no result: MEX-5 binding, HCV NS3 hel inh, EBV gp42 inh, EBNA-1 inh, HCV core dimer)
Cc1ccc(/C=C2\Sc3ccccc3C2=O)s1	EBV gp42 inh 94
COc1cccc(N=Nc2c(=O)[nH]n3c(=O)cc(C)[nH]c23)c1	MEX-5 binding -32
Cc1ccc(C)c(N2CCN(C(=O)c3cc4ccccn4n3)CC2)c1	MEX-5 binding -29
O=C(Cn1nnc(-c2ccc([N+](=O)[O-])cc2)n1)NNC(=O)c1ccccc1	none (no result: EBV gp42 inh)
c1cc2c3c(cccc3c1)NC1(CCCCCC1)N2	HCV core dimer 52
C=CCN1C(=O)c2ccc(C(=O)N(CC)CC(=O)Nc3c(F)cccc3F)cc2C1=O	none (no result: HCV NS3 hel inh, EBV gp42 inh)
Oc1ccc(O)c(-c2cnns2)c1	MEX-5 binding -63
Cc1ccc(CN2CCN(Cc3ccc(O)cc3)CC2CCO)o1 (stereo unspecified)	none
CC1(C)CC2CC(C)(CN2C(=O)COC(=O)c2ccccc2C(F)(F)F)C1 (stereo unspecified)	none (no result: MEX-5 binding, HCV NS3 hel inh, EBV gp42 inh, EBNA-1 inh, HCV core dimer)
CCOC(=O)COc1ccc2c(=O)c(-c3ccccc3OC)coc2c1	HCV core dimer 60.6
Cc1ccc(C)c(S(=O)(=O)N2CCN(C(=O)c3n[nH]c(=O)c4ccccc34)CC2)c1	none (no result: MEX-5 binding, HCV NS3 hel inh, EBV gp42 inh, EBNA-1 inh, HCV core dimer)
O=C(N/N=C/c1ccccc1)c1n[nH]c2c1CCCC2	none
COCC1CCN(C(=O)CC2C(=O)NCCN2Cc2cccc(Oc3ccccc3)c2)CC1 (stereo unspecified)	MEX-5 binding -25.7 (no result: EBV gp42 inh)
Cc1ccc(S(=O)(=O)N(C)c2ccccc2C(=O)Nc2c(F)cccc2F)cc1	none (no result: EBV gp42 inh)
Cc1ccc(N(C)S(=O)(=O)c2c(C)noc2/C=C/N(C)C)cc1	MEX-5 binding -30.1 (no result: EBV gp42 inh)
CCOc1ccc(S(=O)(=O)Nc2cc(Sc3ncn[nH]3)c3oc(=O)sc3c2)cc1	MEX-5 binding -33.5
Cc1ccc2ccc(C3C(=O)c4ccccc4C3=O)nc2c1	MEX-5 binding -40.5 (no result: EBV gp42 inh)
Cc1ccccc1NC(=O)CCc1nnc2ccc(N3CCC4(CC3)OCCO4)nn12	none (no result: EBV gp42 inh)
CC(=O)Nc1ccc(S(=O)(=O)NNC(=O)C(=O)NNc2ccccn2)cc1	MEX-5 binding -45.3
Cc1cccc(-n2c(-c3ccncc3)n[nH]c2=S)c1C	HCV core dimer 49.1
CCc1ccc(Nc2n[n+](-c3ccccc3)c(/C=C/c3ccccc3)s2)cc1	none (no result: EBV gp42 inh)
